Consider 35 compounds from ChEMBL document CHEMBL3352559, “Synthesis and pharmacological investigation of aralkyl diamine derivatives as potential triple reuptake inhibitors” (Eur J Med Chem, 2014).

Data set [1] has as its target T1, Sodium-dependent serotonin transporter (Homo sapiens, UniProt P31645). As to the kind of experiment: Inhibition of [3H]-serotonin uptake in human SERT expressed in HEK293 cells at 10 uM by scintillation counting. The class given is cell-based.
Target sequence in this assay (P31645 whole entry, looked up): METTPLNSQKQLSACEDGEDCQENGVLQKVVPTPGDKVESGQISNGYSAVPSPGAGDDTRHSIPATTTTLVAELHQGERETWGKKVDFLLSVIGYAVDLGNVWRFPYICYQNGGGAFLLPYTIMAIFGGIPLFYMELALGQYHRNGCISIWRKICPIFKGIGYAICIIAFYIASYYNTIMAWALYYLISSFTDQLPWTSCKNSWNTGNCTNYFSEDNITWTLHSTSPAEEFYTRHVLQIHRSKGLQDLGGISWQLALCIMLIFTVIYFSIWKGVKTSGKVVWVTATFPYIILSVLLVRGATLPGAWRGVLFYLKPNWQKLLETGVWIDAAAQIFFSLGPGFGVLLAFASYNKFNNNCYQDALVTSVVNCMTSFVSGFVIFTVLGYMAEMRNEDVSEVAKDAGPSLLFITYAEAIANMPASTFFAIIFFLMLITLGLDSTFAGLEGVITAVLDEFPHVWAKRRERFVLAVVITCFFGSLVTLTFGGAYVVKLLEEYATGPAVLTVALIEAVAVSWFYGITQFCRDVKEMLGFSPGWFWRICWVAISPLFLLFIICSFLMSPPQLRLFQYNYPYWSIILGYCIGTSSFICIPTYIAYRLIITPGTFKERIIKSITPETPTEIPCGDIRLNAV
The target of data set [2] is T2, Sodium-dependent noradrenaline transporter (Homo sapiens, UniProt P23975). Description: Inhibition of [3H]-NE uptake in human norepinephrine transporter expressed in HEK293 cells at 10 uM by scintillation counting. The class given is cell-based.
Data set [3] has as its target T3, Sodium-dependent dopamine transporter (Homo sapiens, UniProt Q01959). Description: Inhibition of [3H]-DA uptake in human dopamine transporter expressed in CHO cells at 10 uM by scintillation counting.
Data set [4] concerns the target T2, Sodium-dependent noradrenaline transporter. As to the kind of experiment: Inhibition of [3H]-NE uptake in human norepinephrine transporter expressed in HEK293 cells by scintillation counting. The class given is cell-based.
Data set [5] has as its target T3, Sodium-dependent dopamine transporter. As to the kind of experiment: Inhibition of [3H]-DA uptake in human dopamine transporter expressed in HEK293 cells by scintillation counting. Type of data set: cell-based.
The target in data set [6] is T1, Sodium-dependent serotonin transporter. As to the kind of experiment: Inhibition of [3H]-serotonin uptake in human SERT expressed in HEK293 cells by scintillation counting. Type of data set: cell-based.
Target sequence in this assay (P31645 whole entry): as the sequence (P31645 whole entry, looked up) above
In data set [7] the test system is Rattus norvegicus. Description: Antidepressant activity in po dosed rat assessed as reduction in immobility time by forced swimming test. The class given is functional, organism-based. In outline: (§1)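 Male rats dosed orally at 5, 10 or 20 mg/kg alongside vehicle and venlafaxine 30 mg/kg PO groups. 1 h post-dose, each rat placed in a glass cylinder (40 cm × 18 cm) holding 15 cm of 25 ± 1 °C water. Immobility time recorded over a 6 min trial; significant main effects followed by post hoc Fisher's test.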

The test system of data set [8] is Rattus norvegicus. As to the kind of experiment: Antidepressant activity in rat assessed as reduction in immobility time at 5 mg/kg, po by forced swimming test relative to control. The class given is functional. The gist of the method:
as §1

Data set [9] relates to Rattus norvegicus. Description: Antidepressant activity in rat assessed as reduction in immobility time at 10 mg/kg, po by forced swimming test relative to control. The class given is functional. The gist of the method: as §1
The test system of data set [10] is Rattus norvegicus. As to the kind of experiment: Antidepressant activity in rat assessed as reduction in immobility time at 20 mg/kg, po by forced swimming test relative to control. The class given is functional. In outline:
as §1

Data set [11] deals with Rattus norvegicus. As to the kind of experiment: Toxicity in rat assessed as effect on locomotion at 20 mg/kg, po after 60 mins by spontaneous locomotor test. Type of data set: organism-based. Also noted: dose 20 mg/kg, route oral. As to conditions: in vivo, 1 h. The gist of the method: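 Rats dosed orally at 20 mg/kg, with vehicle and venlafaxine 30 mg/kg PO as controls; 60 min later placed singly in novel 40×40×50 cm cages under dim light with sound attenuation; activity recorded automatically in 5 min bins over 30 min; mean ± SEM.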

The test system of data set [12] is Rattus norvegicus. As to the kind of experiment: Toxicity in rat assessed as effect on locomotion at 30 mg/kg, po after 60 mins by spontaneous locomotor test. Type of data set: organism-based. The settings on record: in vivo, 1 h. Also noted: dose 30 mg/kg, route oral. The gist of the method:
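Rats were dosed PO. 60 min later each was placed alone in an unfamiliar 40 cm × 40 cm × 50 cm plastic cage under dim light and sound attenuation. Spontaneous activity was monitored automatically at 5 min intervals for up to 30 min. Results are mean ± SEM versus vehicle.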

Data set [13] has as its system Rattus norvegicus. As to the kind of experiment: Antidepressant activity in rat assessed as reduction in immobility time at 30 mg/kg, po by forced swimming test relative to control. Type of data set: functional. In outline: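 Male rats were dosed PO with vehicle or compound. After 1 h each rat was placed in a clear glass cylinder (40 cm tall × 18 cm diameter) holding water at 25 ± 1 °C, 15 cm deep. Immobility time was recorded over a 6 min trial and compared with vehicle. Significant main effects were followed by Fisher's post hoc test.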

T3 sequence (Q01959 whole entry): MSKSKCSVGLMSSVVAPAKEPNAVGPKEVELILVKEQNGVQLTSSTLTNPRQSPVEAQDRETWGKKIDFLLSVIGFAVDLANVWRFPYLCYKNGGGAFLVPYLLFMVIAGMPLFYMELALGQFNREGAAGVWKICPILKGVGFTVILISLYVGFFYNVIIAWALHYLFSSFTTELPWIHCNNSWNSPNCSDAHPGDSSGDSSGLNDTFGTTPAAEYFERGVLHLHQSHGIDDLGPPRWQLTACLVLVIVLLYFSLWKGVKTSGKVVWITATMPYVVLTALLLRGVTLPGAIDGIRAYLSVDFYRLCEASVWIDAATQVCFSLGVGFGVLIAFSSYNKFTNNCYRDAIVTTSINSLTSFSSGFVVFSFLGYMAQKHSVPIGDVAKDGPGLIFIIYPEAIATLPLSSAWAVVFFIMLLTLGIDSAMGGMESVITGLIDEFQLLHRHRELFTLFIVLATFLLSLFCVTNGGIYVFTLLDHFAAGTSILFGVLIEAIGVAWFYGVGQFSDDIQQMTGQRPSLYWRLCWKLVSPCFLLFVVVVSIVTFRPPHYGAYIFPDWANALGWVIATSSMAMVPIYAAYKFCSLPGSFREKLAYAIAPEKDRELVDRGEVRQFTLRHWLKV
T2 sequence (P23975 whole entry): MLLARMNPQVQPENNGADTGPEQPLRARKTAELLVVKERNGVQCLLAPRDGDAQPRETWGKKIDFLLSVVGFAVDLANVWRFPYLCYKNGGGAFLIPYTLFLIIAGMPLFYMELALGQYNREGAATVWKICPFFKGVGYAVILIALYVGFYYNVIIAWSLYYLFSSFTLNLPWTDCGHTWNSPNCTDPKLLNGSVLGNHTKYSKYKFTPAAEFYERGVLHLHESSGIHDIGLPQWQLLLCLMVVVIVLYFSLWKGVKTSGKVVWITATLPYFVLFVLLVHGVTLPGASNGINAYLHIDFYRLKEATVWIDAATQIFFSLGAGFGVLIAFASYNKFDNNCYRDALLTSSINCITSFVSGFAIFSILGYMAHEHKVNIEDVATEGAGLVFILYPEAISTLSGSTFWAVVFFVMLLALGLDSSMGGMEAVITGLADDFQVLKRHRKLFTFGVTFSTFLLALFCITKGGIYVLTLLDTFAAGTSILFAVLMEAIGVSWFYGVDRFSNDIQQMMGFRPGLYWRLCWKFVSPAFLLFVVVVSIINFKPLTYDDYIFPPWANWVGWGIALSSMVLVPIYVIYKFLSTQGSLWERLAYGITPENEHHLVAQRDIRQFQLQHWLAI

As to `CN(CCC(c1ccc(F)cc1F)N1CCOCC1)Cc1ccccc1` (centres undefined), the inhibition was 24.1% in data set [1], 5.3% in data set [2] and 46.2% in [3].
Take `CCN(CC)CCC(c1ccc(Cl)c(Cl)c1)N1CCCC1` (centres undefined): the IC50 worked out at 136 nM in data set [4] and 363 nM in data set [5]. This compound yielded an inhibition in data set [1] of 76.5%.
For `Clc1ccc(C(CCN2CCOCC2)N2CCOCC2)cc1Cl` (centres undefined), the inhibition turned out to be 73.8% in [1], 4.9% in data set [2] and 54.4% in [3].
For `CN(C)CCC(c1cc2ccccc2s1)N1CCCC1` (centres undefined), the IC50 is 401 nM in [6], 495 nM in [4] and 863 nM in data set [5].
As for `CN(C)CCC(c1cc2ccccc2s1)N1CCOCC1` (centres undefined), the IC50 in data set [6] stood at 449 nM; in data set [4], 1460 nM. For the same compound, the inhibition in data set [3] came to 66.8%.
Take `CN(C)CCC(c1ccc(F)cc1)N1CCCC1` (centres undefined): the inhibition was determined as 70.2% in [1], 68.9% in data set [2] and 46.6% in data set [3].
As for `CN(C)CCC(c1ccc(F)cc1)N1CCCCC1` (centres undefined), the inhibition came to 62.7% in data set [1], 87.6% in [2] and 40.1% in [3].
Taken in the same sequence, the figures for `COc1ccc2cc(C(CCN(C)Cc3ccccc3)N3CCOCC3)ccc2c1Cl` (centres undefined) were 47.3%, 49.5% and 2.5%.
Taken in the same sequence, the figures for `CN(C)CCC(c1ccc(F)cc1F)N1CCOCC1` (centres undefined) were 55.6%, 19.4% and 50.7%.
For the compound `CN(C)CCC(c1ccc(Cl)cc1)N1CCOCC1` (centres undefined), the inhibition was 58.5% in data set [1], 52.5% in data set [2] and 35.7% in [3].
In data set [5], `C1=C(Cc2ccccc2)CCN(CCC(c2csc3ccccc23)N2CCOCC2)C1` (centres undefined) returned an IC50 of 852 nM. Further, the results for the inhibition in data set [1] and in data set [2] were 65.4% and 79.1%, respectively.
As for `C1=C(Cc2ccccc2)CCN(CCC(c2csc3ccccc23)N2CCCC2)C1` (centres undefined), the IC50 in data set [6] was 621 nM; in data set [4], 157 nM; in data set [5] it was 325 nM.
As to `CN(C)CCC(c1ccc(Cl)c(Cl)c1)N1CCNCC1` (centres undefined), the IC50 is 399 nM in [6] and 428 nM in data set [4]. Also, the inhibition in data set [3] is 80.1%.
Consider `COc1ccc2cc(C(CCN(C)C)N3CCCC3)ccc2c1Cl` (centres undefined), for which the IC50 in data set [6] amounted to 338 nM; in [4], 374 nM; in [5], 8190 nM.
For the compound `Clc1ccc(C(CCN2CCCCC2)N2CCOCC2)cc1Cl` (centres undefined), the inhibition in data set [1] amounted to 59.9%; in data set [2] it was 74%; in [3] it was 68.1%.
Taken in the same sequence, the figures for `COc1ccc2cc(C(CCN3CC=C(Cc4ccccc4)CC3)N3CCCC3)ccc2c1Cl` (centres undefined) were 79.9%, 73.5% and 79.5%.
Taken in the same sequence, the figures for `CN(C)CCC(c1ccc(C(F)(F)F)cc1)N1CCOCC1` (centres undefined) were 46.2%, 83.2% and 8.5%.
`CN(CCC(c1ccc(Cl)c(Cl)c1)N1CCOCC1)Cc1ccccc1` (centres undefined): the inhibition in data set [1] was 35.6%; in [2], 50.6%; in data set [3] it was 3.4%.
Regarding `Clc1ccc(C(CCN2CC=C(Cc3ccccc3)CC2)N2CCCC2)cc1Cl` (centres undefined), the IC50 was 426 nM in data set [4] and 291 nM in [5]. Besides, in data set [1], the inhibition is 79.1%.
Take `Clc1ccc(C(CCN2CCOCC2)N2CCCC2)cc1Cl` (centres undefined): the figures for the IC50 in [6], in data set [4] and in data set [5] were 389 nM, 68.9 nM and 238 nM, respectively. Moreover, the inhibition entry in [7] was “Dose-dependent effect”. For the same compound, the inhibition in vivo at 5 mg/kg in [8] came to 12%. Further, the inhibition in vivo at 10 mg/kg in [9] came out at 17%. Also, the inhibition in vivo at 20 mg/kg in [10] was determined as 34%. Also, in data set [11], the Activity result is recorded as “Non-toxic”.
With `COc1ccc(C(CN(C)C)C2(O)CCCCC2)cc1` (centres undefined) [VENLAFAXINE], in data set [12], the Activity entry was “Toxic”. For the same compound, the inhibition in vivo at 30 mg/kg in data set [13] is 14%.
For the compound `CN(C)CCC(c1csc2ccccc12)N1CCOCC1` (centres undefined), the IC50 amounted to 1190 nM in data set [6] and 2540 nM in data set [4]. Further, the inhibition in data set [3] was determined as 56.8%.
As to `CNCCC(c1ccc(F)cc1F)N1CCOCC1` (centres undefined), half-maximal inhibition in [4] (IC50) required 328 nM. The figures for the inhibition in data set [1] and in data set [3] were 86.1% and 42%, respectively.
Turning to `CN(C)CCC(c1ccc(F)cc1)N1CCOCC1` (centres undefined), the inhibition was 50.7% in data set [1], 74.2% in data set [2] and 6.4% in [3].
Taken in the same sequence, the figures for `CN(C)CCC(c1ccc(C(F)(F)F)cc1)N1CCCC1` (centres undefined) were 57.6%, 77.4% and 37.1%.
`CN(C)CCC(c1ccc(Cl)c(Cl)c1)N1CCCC1` (centres undefined): the IC50 was 501 nM in data set [6], 206 nM in [4] and 357 nM in data set [5]. Moreover, the inhibition result in [7] was “Dose-dependent effect”. In addition, the inhibition in vivo at 5 mg/kg in data set [8] worked out at 18%. In addition, the inhibition in vivo at 10 mg/kg in data set [9] turned out to be 25%. In data set [10], the inhibition in vivo at 20 mg/kg turned out to be 36%. In data set [11], the Activity result was “Non-toxic”.
For `CC1CCCN(C(CCN2CCOCC2)c2ccc(Cl)c(Cl)c2)C1` (centres undefined), the inhibition in data set [1] was 30.5%; in data set [2] it was 35.3%; in data set [3] it was 54.3%.
`C1=C(Cc2ccccc2)CCN(CCC(c2csc3ccccc23)N2CCCCC2)C1` (centres undefined) returned an IC50 in data set [6] of 905 nM. For the same compound, the figures for the inhibition in data set [2] and in data set [3] were 52.7% and 77.4%, respectively.
Consider `Cc1ccc(C(CCN(C)C)N2CCOCC2)cc1` (centres undefined), for which the values for the inhibition in [1], in data set [2] and in data set [3] were 39.2%, 40.4% and 25.8%, respectively.
On to `CN(C)CCC(c1csc2ccccc12)N1CCCC1` (centres undefined), for which the IC50 in data set [6] amounted to 425 nM; in [4], 250 nM; in data set [5], 986 nM.
`CCOC(=O)C1CCCN(C(CCN2CCOCC2)c2ccc(Cl)c(Cl)c2)C1` (centres undefined): the inhibition turned out to be 34.9% in data set [1], 19% in [2] and 36.6% in data set [3].
As to `CN(C)CCC(c1ccc(Cl)c(Cl)c1)N1CCCCC1` (centres undefined), the IC50 in data set [6] stood at 546 nM; in data set [4], 634 nM; in data set [5], 602 nM.
Regarding `C1=C(Cc2ccccc2)CCN(CCC(c2csc3ccccc23)N2CCNCC2)C1` (centres undefined), the IC50 in [4] is 635 nM. The inhibition in data set [1] was found to be 73.9%; in data set [3], 83.9%.
Take `COc1ccc(C(CCN(C)C)N2CCOCC2)cc1` (centres undefined): the values for the inhibition in data set [1], in [2] and in data set [3] were 25.9%, 29.3% and 22.9%, respectively.
Taken in the same sequence, the figures for `CN(CCC(c1cc2ccccc2s1)N1CCOCC1)Cc1ccccc1` (centres undefined) were 30.3%, 37.8% and 41.9%.

For orientation: inhibition means the share of the control response that was lost under treatment. A word on the IC50: it is the concentration at which inhibition is half-maximal. High values mean a need for much substance, low ones inhibition by little substance. By inhibition in vivo is commonly meant the relative decrease from the control value, in per cent.
